For 25 compounds, IC50 results are on record in PubChem BioAssay AID624340 (The Scripps Research Institute Molecular Screening Center, 2012).

By IC50 is commonly meant the midpoint of a concentration-inhibition curve.

SMILES strings stand for the structures. Values joined by “and” are separate entries in the source; they are usually repeats but may differ in a detail not shown here. Equal entries are not always repeated. Active and inactive are the calls of the source.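 How the source made its calls: active means IC50 at or below 10 µM; inactive means IC50 above 10 µM.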

Insulin-degrading enzyme (Homo sapiens), sequence (P14735 whole entry, looked up): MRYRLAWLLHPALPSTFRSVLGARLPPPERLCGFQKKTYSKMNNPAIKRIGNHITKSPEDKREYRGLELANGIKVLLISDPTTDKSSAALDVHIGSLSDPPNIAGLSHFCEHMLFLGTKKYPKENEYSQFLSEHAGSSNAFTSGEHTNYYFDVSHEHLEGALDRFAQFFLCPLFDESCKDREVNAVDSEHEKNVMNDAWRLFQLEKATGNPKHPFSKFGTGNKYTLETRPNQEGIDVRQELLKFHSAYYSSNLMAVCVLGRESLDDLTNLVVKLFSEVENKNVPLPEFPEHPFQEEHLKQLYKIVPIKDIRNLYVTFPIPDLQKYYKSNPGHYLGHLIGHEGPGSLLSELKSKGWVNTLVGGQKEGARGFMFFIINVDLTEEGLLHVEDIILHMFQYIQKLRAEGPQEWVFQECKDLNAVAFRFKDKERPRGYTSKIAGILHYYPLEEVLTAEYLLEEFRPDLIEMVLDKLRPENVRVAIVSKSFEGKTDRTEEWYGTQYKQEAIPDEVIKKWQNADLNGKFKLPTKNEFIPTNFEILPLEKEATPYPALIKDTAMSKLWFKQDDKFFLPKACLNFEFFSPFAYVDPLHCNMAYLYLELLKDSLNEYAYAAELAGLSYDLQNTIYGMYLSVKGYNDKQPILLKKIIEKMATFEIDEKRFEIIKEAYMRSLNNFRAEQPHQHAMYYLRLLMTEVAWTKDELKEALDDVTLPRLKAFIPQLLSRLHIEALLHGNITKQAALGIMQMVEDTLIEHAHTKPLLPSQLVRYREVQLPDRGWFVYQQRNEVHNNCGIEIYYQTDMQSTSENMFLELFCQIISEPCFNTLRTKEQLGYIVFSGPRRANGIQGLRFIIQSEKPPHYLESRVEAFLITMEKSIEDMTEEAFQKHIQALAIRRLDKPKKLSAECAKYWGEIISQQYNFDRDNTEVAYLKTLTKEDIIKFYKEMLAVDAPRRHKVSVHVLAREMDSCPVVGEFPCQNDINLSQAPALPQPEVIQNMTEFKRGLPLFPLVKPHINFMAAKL

This test deals with Insulin-degrading enzyme (Homo sapiens) (UniProt P14735). Briefly: IDE inhibition with fluorogenic peptide, late-stage follow-up, artefact control for IDE inhibitor project, biochemical, FRET1 substrate, fluorescence, round 2 (AID 624340). The note with it: recombinant WT IDE. The procedure, abridged: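 Assay system: Recombinant WT IDE | Input: 1 nM IDE final | Detection: Fluorescence at 335/385 nm | Times: Kinetic read every 2 min over 2 h, 22 °C | Repeats: Triplicate per concentration | Measure: IC50 from sigmoidal fit of initial-rate percent activity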
Regarding `O=C(c1ccc(Oc2ccc(F)cc2)cc1)N1CCN(C(=O)C2COc3ccccc3O2)CC1` (stereo not given), the IC50 is > 100 µM (inactive). With `CC(=O)Nc1ccccc1C(=O)N1CCN(C(=O)C2COc3ccccc3O2)CC1` (stereo not given), the IC50 entry is “inactive”. Regarding `c1coc(Cn2c(SCc3nc4ccccc4[nH]3)nnc2-c2cnccn2)c1`, the IC50 was > 100 µM (inactive). Take `O=C(c1ccc2nc(C(F)(F)F)[nH]c2c1)N1CCN(C(=O)C2COc3ccccc3O2)CC1` (stereo not given): the IC50 result was “inactive”.

As for `COc1ccc(C(=O)N2CCN(C(=O)C3COc4ccccc4O3)CC2)cc1` (stereo not given), the half-maximal inhibitory concentration (IC50) was 5.89 µM and > 100 µM (inactive). In the case of `Clc1ccc(COCc2nnc(SCc3nc4ccccc4[nH]3)n2Cc2ccco2)cc1`, the IC50 was > 100 µM (inactive). Turning to `Cc1ccc(COCc2nnc(SCc3nc4ccccc4[nH]3)n2Cc2ccco2)cc1`, the IC50 is > 100 µM (inactive).

Turning to `O=C(c1ccc(Oc2ccccc2)cc1)N1CCN(C(=O)C2COc3ccccc3O2)CC1` (stereo not given), the IC50 was > 100 µM (inactive). `COc1ccc(C(=O)N2CCN(C(=O)C3CC(=O)N(c4ccccc4)C3)CC2)cc1OC` (stereo not given): the IC50 is > 100 µM (inactive). In the case of `c1coc(Cn2c(SCc3nc4ccccc4[nH]3)nnc2-c2cccs2)c1`, the IC50 is > 100 µM (inactive). In the case of `COc1ccc(OCC(=O)N2CCN(C(=O)c3ccc(OC)c(OC)c3)CC2)cc1` it was > 100 µM (inactive); in that of `COc1ccc(C(=O)N2CCN(C(=O)C(c3ccccc3)c3ccccc3)CC2)cc1OC`, > 100 µM (inactive); in that of `COc1ccc(C(=O)N2CCN(C(=O)COc3ccc(Cl)cc3)CC2)cc1OC`, > 100 µM (inactive). For the compound `Cc1ccc(-c2nnc(SCc3nc4ccccc4[nH]3)n2Cc2ccco2)cc1`, the IC50 is > 100 µM (inactive). Regarding `O=C(c1ccc(OCC2CCCO2)cc1)N1CCN(C(=O)C2COc3ccccc3O2)CC1` (stereo not given), the IC50 was > 100 µM (inactive). For the compound `COc1cccc(C(=O)N2CCN(C(=O)C3COc4ccccc4O3)CC2)c1` (stereo not given), the IC50 result is “inactive”. For the compound `c1ccc(-c2nnc(SCc3nc4ccccc4[nH]3)n2Cc2ccco2)nc1`, the IC50 was > 100 µM (inactive). As to `COc1ccc(C(=O)N2CCN(C(=O)COc3ccc(C)cc3)CC2)cc1OC`, the IC50 is > 100 µM (inactive).

Take `Cc1nc(COc2ccc(C(=O)N3CCN(C(=O)C4COc5ccccc5O4)CC3)cc2)cs1` (stereo not given): the IC50 was > 100 µM (inactive). Consider `CCOc1ccc(C(=O)N2CCN(C(=O)C3COc4ccccc4O3)CC2)cc1` (stereo not given), for which the IC50 was > 100 µM (inactive).

For `c1ccc(-c2nnc(SCc3nc4ccccc4[nH]3)n2Cc2ccco2)cc1`, the IC50 is > 100 µM (inactive). On to `COc1ccc(C(=O)N2CCN(C(=O)COc3ccccc3)CC2)cc1OC`, for which the IC50 was > 100 µM (inactive). On to `c1coc(Cn2c(SCc3nc4ccccc4[nH]3)nnc2-c2ccco2)c1`, for which the IC50 is > 100 µM (inactive).

Take `COc1cc(C(=O)N2CCN(C(=O)C3COc4ccccc4O3)CC2)cc(Cl)c1OC` (stereo not given): the IC50 is > 100 µM (inactive). As to `COc1ccc(C(=O)N2CCN(C(=O)CCc3c[nH]c4ccccc34)CC2)cc1OC`, the IC50 is > 100 µM (inactive).
